Assay outcomes (PubChem)
A selection: hits, their analogues and other compounds. The true share with any hit is near 3.4%.
ANO1 block: blocks the mouse calcium-activated chloride channel TMEM16A. HEK293 TMEM16A/YFP iodide influx fluorescence, ionomycin. normalized B-score (activity score, 25-100; higher = stronger inhibition) at 10 µM. 310,000 tested, 1.2% active. AID 588511;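 active = ratio plate-corrected score three or more library SD toward inhibition, starting fluorescence score within five deviations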;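 also: score derived from kinetic fluorescence span divided by baseline fluorescence per well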
HTR2A ag: mouse HTR2A agonism via beta-arrestin recruitment; P35363; CHO-K1 mHTR2A beta-arrestin complementation, luminescence; percent of 30 µM serotonin response; activation, % at 7.6 µM; 360,000 tested, 0.66% active; AID 624169;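 active = activation above a run cutoff, the mean activation of all tested compounds plus 3 SD, cut at about 14% in these data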
MC4R antag cAMP: blocks human MC4R cAMP signaling. inhibition, % at 6.5 µM. 360,000 tested, 0.48% active. AID 540295. MC4R-expressing cells, MTII-stimulated cAMP, LANCE TR-FRET;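 active = inhibition above its plate's cutoff, the mean of tested wells on that plate plus 3 SD, cut at about 29% in these data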
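Material – human MC4R-expressing U2OS cells · Repeats – no replicates · Detection – TR-FRET with Eu-cAMP and labeled anti-cAMP, 671 nm · Times – compound 30 min, challenge 1 h, detection 1 h · Compound – single nominal compound dose of 6.5 µM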
MC4R barr agon: human MC4R agonism via beta-arrestin; activation, % at 8.9 µM; 360,000 tested, 0.98% active; U2OS MC4R beta-arrestin complementation, luminescence; percent of melanotan II response, DMSO zero; P32245; AID 540308;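 active = activation above a per-plate cutoff, the mean activation of sample wells on that plate plus 3 SD, cut at about 8% in these data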
ANO1 activ: activators or potentiators of mouse TMEM16A chloride channel. 340,000 tested, 0.3% active. Q8BHY3. AID 623877. HEK293 TMEM16A/YFP-H148Q/I152L, iodide quench fluorescence; stronger effect = lower value. B-score at 10 µM;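 active = fluorescence-ratio B-score plate-corrected deviation score at least 3 library SD below zero, with starting fluorescence score within 5 deviations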;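 also: channel opened by trigger with iodide after compound preincubation; score built on the fluorescence ratio of max minus min over baseline; more negative score means more quench and so TMEM16A activation or potentiation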
MIN6 prolif: induces beta-cell replication in MIN6 cells; MIN6 cells proliferation, ATPlite luminescence, 48 h; cells starved in 0.2% serum; 100% = growth in 10% serum; proliferation, % at 10 µM; 330,000 tested, 0.29% active; AID 2380;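 active = compounds whose signal lies at least 3.5 SD above the mean of all wells on their plate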
MC4R barr ag: human MC4R beta-arrestin agonism confirmation. shares compounds with MC4R barr agon. U2OS MC4R beta-arrestin recruitment, luminescence; scaled DMSO 0%, Melanotan II 100%. activation, % at 8.9 µM. 2,400 tested, 31% active;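 active = mean activation across replicates above the hit cutoff set in the earlier primary screen, cut at about 8% in these data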
MOR-DOR barr ag: counter-screen for MC4R agonists: agonists of mu-delta opioid heterodimer | shares compounds with MC4R barr agon | U2OS PathHunter beta-arrestin, beta-gal luminescence; percent of deltorphin B response, DMSO zero | activation, % at 9.2 µM | 2,400 tested, 5.8% active;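 active = mean activation across replicates exceeds the hit threshold derived in the earlier primary screen, cut at about 18% in these data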
Hits are given with their value; – = inactive; · = no result given; ! = a repeat was not active.

SMILES	ANO1 block	HTR2A ag	MC4R antag cAMP	MC4R barr agon	ANO1 activ	MIN6 prolif	MC4R barr ag	MOR-DOR barr ag
CCCCCCCCn1c2c(c(=N)c3ccccc31)CCC2	·	–	–	–	–	–	·	·
COc1ccc(-c2noc(CCC(=O)Nc3cccnc3)n2)cc1	–	–	–	–	–	–	·	·
O=C(COC(=O)c1ccccc1Nc1ccccc1)NCc1ccccc1Cl	–	–	–	16	–	–	10	–
O=C(Nc1cccc(F)c1)c1ccc(-c2cccnc2)c2ccoc12	·	–	–	–	·	·	·	·
COc1ccc(C(=O)NC(=S)Nc2ccc3c4c(cccc24)CC3)cc1OC	–	–	–	13	–	–	–	–
COc1cc(C(=O)Nc2ccc(C(F)(F)F)cc2)ccc1OCC(=O)N1CCOCC1	·	–	–	–	–	–	·	·
CCCCCCCCCCn1c2c(c(=N)c3c1CCC3)CCC2	100	–	–	17.4	–	–	10.9	19.3
CCN1CCN(Cc2ccc(NC(=O)c3cc(NC(=O)c4cncc(-c5ccc(C#N)cc5)c4)cc(OC)c3)cc2C(F)(F)F)CC1	–	–	–	13!	–	–	20	–
Oc1ccc(N2CCN(c3ncnc4sc(-c5ccccc5)cc34)CC2)cc1	·	–	–	47.6	–	·	33.7	–
CC1(Cc2ccc(C(F)(F)F)nc2)C(=O)Nc2cc(-c3ccccc3Cl)ccc21 (centres undefined)	·	–	–	–	·	·	·	·
Cc1ccc(C(=O)OCC(=O)Nc2cc(C(C)(C)C)no2)c(C)c1	·	–	–	9.9	–	–	–	–
Cc1ccc(C(=O)N/C(=C\c2ccco2)C(=O)NCCCN2CCOCC2)cc1C	–	–	–	–	–	–	·	·
Cc1cccc(C)c1OCc1cc(C(=O)NCC2CCCCC2)no1	–	–	–	11	–	–	–	–
O=C(Nc1cccc2c1CCCC2)c1cc(C2CCCCN2C(=O)CCCc2ccccc2)on1 (centres undefined)	·	–	–	–	·	·	·	·
O=C(CCNS(=O)(=O)c1ccc(Br)cc1)N1CCN(c2ccccc2O)CC1	–	–	–	–	–	–	·	·
COc1ccc(OC)c(CN2C(=O)CN(S(C)(=O)=O)CC2(C)C(=O)NCc2ccccc2)c1 (centres undefined)	·	–	·	·	·	·	·	·
COc1ccc(-n2nnnc2C(C2CC2)N2CCN(C/C=C/c3ccccc3)CC2)cc1 (centres undefined)	·	–	·	·	·	·	·	·
COc1ccc(NC(=O)COC(=O)CCC2CCCCC2)cc1	·	–	–	9.9	–	–	–	–
O=C(Nc1ccc2ccccc2c1)c1ccc(Cl)cc1Cl	–	–	–	12	–	–	–	–
CCC(C)(C)C1CCC2(CC1)NC(=O)N(CC(=O)N(C)Cc1ccc(OC(F)F)cc1)C2=O (centres undefined)	–	–	–	17	–	–	–	–
COc1ccc(-c2cc(NC=O)c3ncc(-c4cccc(C(F)(F)F)c4)n3c2)c(OC)c1	·	–	–	20	·	·	13	–
c1ccc(-c2cc(-c3nn4c(-c5ccco5)nnc4s3)c3ccccc3n2)cc1	–	–	–	9.7	–	–	–	–
Cc1nc(SCC(=O)N2CCCC2=O)nc(C)c1C	·	–	–	–	–	–	·	·
CSc1ccc(C(=O)N2CCC(CCC(=O)NCc3ccc(F)cc3)CC2)cc1	·	–	–	–	–	–	·	·
COc1cc2c(cc1OC)C(COc1ccc(F)cc1)N(C(C)=O)CC2 (centres undefined)	–	–	–	–	–	–	·	·
O=C(Nc1ccc2oc(=O)ccc2c1)c1ccc(-c2cccc(Cl)c2)o1	–	–	–	20	–	–	–	–
c1ccc(COc2ncnc3c2ncn3CCCNCC(c2ccccc2)c2ccccc2)cc1	·	–	–	13	·	·	11	30
